CAL PDZ FP-1: CAL PDZ peptide-binding inhibitors, primary screen, biochemical, fluorescence polarization, Cer-tagged CAL PDZ, HTS. 0.02% of 330,000 active. AID 504414, 2011. purified CAL PDZ, TMR-peptide fluorescence polarization, 1 h. Golgi-associated PDZ and coiled-coil motif-containing protein (Homo sapiens), Q9HD26. inhibition, % at 20 µM;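 active = highest replicate inhibition of at least 40%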;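 also: plate controls were DMSO neutral control wells for no effect and unlabeled competitor peptide control wells for full effect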
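Read-out basis: mP drop reported as inhibition | Assay system: Tagged CAL PDZ protein CerCALP, purified | Benchmarks: Unlabelled peptide for full inhibition, DMSO wells as neutral | Schedule: 1 h incubation at room temperature before polarization reading | Buffer or medium: Sodium phosphate/NaCl buffer pH 7.4 with TCEP, IgG, Thesit | Doses: Single point, 20 µM | Measured by: Fluorescence polarization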
ARNT-TACC3 inh: disruptors of ARNT/TACC3 protein interaction, primary screen, biochemical, AlphaScreen, single concentration; 0.66% of 390,000 active; inhibition, % at 9.99 µM; AlphaScreen His-ARNT PAS-B/GST-TACC3 binding, luminescence; TACC3 fragment carries E629A point mutation; Transforming acidic coiled-coil-containing protein 3 (Homo sapiens), Q9Y6A5; AID 623870, 2012;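 active = mean inhibition of replicates at least 50% and at least half of replicates each reaching 50%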;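 also: 0% = complete ARNT plus TACC3 wells and 100% = ARNT alone without TACC3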
AI-2 QS mod: Vibrio harveyi AI-2 quorum sensing modulators, primary screen, JMH597 strain, luminescence/OD600 ratio; Vibrio harveyi JMH597 AI-2 luminescence/OD600 ratio, 9 h; active compounds read low; strain lacks LuxN and CqsS sensors; 0 = neutral-control median; activity change, % at 7.5 µM; 0.4% of 300,000 active; AID 2094, 2009; in the data active = activity change below about -75%, passing the limit was not always enough;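 also: luminescence divided by OD600 gain over 9 h not by final OD600 alone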
Rce1 inhib: yeast Rce1p protease inhibitors, primary screen, biochemical, fluorescence, cell-free homogeneous; yeast membranes, quenched prenylated peptide cleavage fluorescence; CAAX prenyl protease 2 (Saccharomyces cerevisiae (strain ATCC 204508 / S288c)), Q03530; 0.27% of 290,000 active; calls only;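 active = fall in fluorescence gain of 50% or more versus controls, with final raw signal at or below 3038400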;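 also: plate controls were neutral control wells for no effect and wells lacking membranes for full effect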
Target sequence (Q03530 whole entry, looked up): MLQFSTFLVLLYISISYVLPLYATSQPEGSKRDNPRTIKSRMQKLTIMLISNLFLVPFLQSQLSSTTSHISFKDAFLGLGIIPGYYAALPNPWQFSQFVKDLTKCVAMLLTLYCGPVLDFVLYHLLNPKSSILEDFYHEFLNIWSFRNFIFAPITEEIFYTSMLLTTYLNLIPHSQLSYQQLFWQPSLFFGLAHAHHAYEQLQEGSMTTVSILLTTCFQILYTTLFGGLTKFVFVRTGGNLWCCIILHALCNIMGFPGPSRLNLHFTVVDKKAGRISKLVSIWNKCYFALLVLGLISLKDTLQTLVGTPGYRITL
CAL PDZ FP-2: untagged CAL PDZ binding inhibitors, primary screen, biochemical, fluorescence polarization, HTS; Golgi-associated PDZ and coiled-coil motif-containing protein (Homo sapiens), Q9HD26; purified CAL PDZ, TMR-peptide fluorescence polarization, 1 h; inhibition, % at 24.9 µM; 0.92% of 300,000 active; AID 602252, 2012;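 active = mean inhibition of at least 30% with at least half of replicates also reaching 30%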;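 also: 0% = DMSO neutral control and 100% = excess unlabeled competitor peptide PRC23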
An asterisk follows results filed as active; i = inactive; . = no result given; + = active, no number; ! = not active in a repeat. Most compounds without a hit are left out; they make up all but 1.7% or so of the library.

SMILES | CAL PDZ FP-1 | ARNT-TACC3 inh | AI-2 QS mod | Rce1 inhib | CAL PDZ FP-2
CN(C)c1ccc2c(O)cc(=O)n(C)c2c1 | . | 18 | 14 | i | -6
COc1ccc(CSc2ccc(-c3nc4ccccn4c3NCc3ccccc3)cc2OC)cc1 | 1 | 7 | 26 | + | 0
c1ccc(-c2nnc(-c3ccccn3)nc2NC2CCCCC2)cc1 | -4 | . | -17 | i | 2
N=C1SCC(=O)N1c1ncc(Cc2ccccc2Cl)s1 | 0 | 26 | 9 | i | 30*
CC1CCCC(N2C(=O)NC(NC(=O)c3ccco3)(C(F)(F)F)C2=O)C1C (centres undefined) | -1 | 0 | 20 | i | -1
CCOc1cccc2c1OC1(C)CC2NC(=O)N1c1cccc(Cl)c1 (centres undefined) | . | -10 | 16 | i | 93*
Cc1ccc(CNc2ncnc3cc(Cl)ccc23)o1 | -2 | 0 | 3 | i | -4
O=C(COC(=O)c1cc(S(=O)(=O)N2CCOCC2)ccc1F)c1ccccc1 | -1 | . | . | . | 43*
O=C(CSc1ccc(-c2cccnc2)nn1)c1ccc([N+](=O)[O-])cc1 | -2 | -1 | 55 | i | -1
Cc1cccc2cc(CN(C(=O)c3cnccn3)C3CCCCC3)c(Cl)nc12 | -1 | 6 | 16 | i | -3
COc1ccc(CNC(=O)C[C@H]2C[C@H](C(=O)N3CCOCC3)[C@@]3(CCC4CCCC4)c4[nH]c5cc(CCC(=O)N(C)C)ccc5c4CCN3C2=O)cc1OC | 0 | 3 | . | . | 51*
CCNC(=O)/C(C#N)=C/c1c(N2CCN(C)CC2)nc2c(C)cccn2c1=O | -1 | 0 | 12 | i | 43*
NC(=O)c1nsc(C(=O)N(c2ccccc2F)C(C(=O)NCc2ccccc2)c2ccc(O)cc2)c1N (centres undefined) | -2 | -21 | 28 | + | -6
CC(C)N1CCN(Cc2ccc(OCc3ccccc3)cc2)CC1CCO (centres undefined) | -1 | 31 | 8 | + | .
COC(=O)c1ccc(COc2ncnc3c(Cl)cc(Cl)cc23)o1 | -1 | 1 | -79* | i | 0
COc1ccc(OC)c(-c2csc(NC(=O)c3ccc4c(c3)OCO4)n2)c1 | 1 | -3 | -5 | i | 80*
Cc1cc(C)c2c(CN3CCOCC3)cc(=O)oc2c1C | 2 | -1 | 4 | i | -2
CCCCN1CC(COCc2ccccc2)Oc2cc(Br)ccc2S1(=O)=O (centres undefined) | 0 | 0 | . | . | 9
O=C(c1ccco1)N(Cc1ccc2c(c1)OCO2)Cc1cc2cc3c(cc2[nH]c1=O)OCO3 | 0 | -9 | 8 | i | 0
CCc1nnc(NC(=O)CN2CCN(c3ccccc3F)CC2)s1 | 0 | -6 | 10 | i | 41*
COc1ccc(S(=O)(=O)n2oc(=O)cc2-c2ccccc2)cc1 | -1 | 15 | 20 | i | 4
COc1ccc(-n2nc(C(=O)NCC(=O)N3CCN(c4ccccc4F)CC3)c3ccccc3c2=O)cc1 | -1 | . | 12 | i | 73*
CCc1cccc2c(C(=O)COC(=O)c3ccc([N+](=O)[O-])s3)c[nH]c12 | -2 | . | -206* | i | 1
COC(=O)CCC(=O)OC1(C)C(=O)C=C2C=C(C3CC3)N(CCCOC(C)C)C=C2C1=O (centres undefined) | -1 | 75* | 27 | i | 0
CCC(=O)Nc1ccc2c(c1)C(=O)N(C)C[C@H](OC)[C@@H](C)CN(CC1CCCCC1)[C@@H](C)CO2 | . | 2 | . | . | .
SMILES | CAL PDZ FP-1 | ARNT-TACC3 inh | AI-2 QS mod | Rce1 inhib | CAL PDZ FP-2
CCCn1nnnc1NC(=O)c1ccc2ccccc2c1 | -1 | 28 | -30 | i | -3
CC(C)NC(=O)N(C)C[C@H]1OCCCC[C@@H](C)Oc2ccc(NC(=O)CCC(F)(F)F)cc2C(=O)N([C@H](C)CO)C[C@H]1C | . | -7 | . | . | .
CCOc1cc(/C=N/NC(=O)c2ccc3c(c2)OCCO3)cc(Br)c1O | -2 | -4 | 23 | i | -1
O=C(CSc1nc(-c2ccccc2)c(-c2ccccc2)[nH]1)NCC1CCCO1 (centres undefined) | 0 | 1 | 13 | i | -1
CN(C)c1ncc(S(=O)(=O)c2ccc(Cl)cc2)c(-c2ccccc2)n1 | -3 | -7 | 24 | i | -2
CCOC(=O)N1CCN(C(=O)CSc2nnc(-c3cccc(Cl)c3)o2)CC1 | -1 | -6 | 3 | i | .
Cc1ccc(NC(=O)CN2C(=O)COc3ccc(S(=O)(=O)N4CCOCC4)cc32)cc1F | 0 | 2 | 47 | i | -24
C(=N\Nc1nncn1/N=C/c1ccco1)/c1ccco1 | 0 | 64* | 29 | i | .
Cc1ccc(Sc2ccc(N)cc2C#N)cc1 | 0 | 0 | -81* | . | -1
COCCNc1nc2c(c(=O)n(C)c(=O)n2C)n1Cc1cccc(C)c1 | 0 | 0 | 2 | i | 3
CC(COc1ccccc1)OC(=O)Nc1ccccc1 (centres undefined) | 31 | -11 | . | . | 61*
CCCC(=O)Nc1cc(C(F)(F)F)ccc1N1CCOCC1 | 1 | -3 | 7 | i | 35*
O=[N+]([O-])c1ccc(CNc2cccc(F)c2)s1 | 1 | 4 | 4 | i | -2
COC(=O)C[C@H]1CC[C@@H](NS(=O)(=O)c2ccc(OC)cc2)[C@H](CO)O1 | . | 48* | . | . | .
Oc1ccc2ccccc2c1C=NC12CN3CCN(CN(C3)C1)C2 | 0 | 67* | 8 | . | 0
Cc1cc(Cl)ccc1N(CC(=O)NCCSCc1ccco1)S(C)(=O)=O | 2 | -1 | 5 | i | 99*
N#Cc1nc(-c2ccc(Cl)cc2)oc1NCc1ccco1 | -2 | -1 | 7 | i | -2
Cn1c(CCNS(=O)(=O)c2ccccc2)nnc1SCc1cccnc1 | -1 | -12 | 8 | + | -6
COC(=O)c1cc(N2C(=O)C3C(C2=O)C2(C)C=CC3(C)O2)ccc1Cl (centres undefined) | . | . | -238* | i | .
O=C(/C=C/c1cn(-c2ccccc2)nc1-c1ccccc1)Nc1ccc(C(=O)O)cc1 | -6 | 24 | 37 | i | -20
COc1cccc(/C=C2\SC(=S)N(CCC(=O)N3CCCCC3CCO)C2=O)c1 (centres undefined) | 1 | 11 | 8 | i | .
COc1ccc(-c2c(-c3ccc(S(C)(=O)=O)cc3)sc3ccc(OC)cc23)cc1 | -1 | -1 | . | . | -5

Compound activity as filed in PubChem.
